From ChEMBL document CHEMBL1125686, “(Benzoylphenyl)piperidines: a new class of immunomodulators” (1991) come the findings set out here.

What all share (assay type): functional
Assay [1] concerns Mus musculus. The experiment in a line: […] induction of Thyl+ antigen expression on murine bone marrow cells at the concentration of 2.5 uM(Fraction A).(treated). An outline of the steps: (§1)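 Bone marrow from female C57 BL/6 mice, 5–8 weeks old, separated on a discontinuous BSA gradient. Fraction A (lowest density) and fraction B (next lowest) resuspended at 10⁶ cells/mL in HBSS with 5% BSA. Cells incubated 24 h with one compound concentration, then stained directly with FITC anti-Thy1 and counted by epifluorescence microscopy. % Thy1⁺ cells recorded for treated and control cultures.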

For assay [2], the system named is Mus musculus. The experiment in a line: Percent of Thyl+ positive cells, in nude mice (in vivo). An outline of the steps:
(§2)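 Female nu/nu mice, 6–9 weeks old, dosed by gastric tube in 0.2 mL 2% arabic gum with 0.1% Tween-80; controls received vehicle only. Spleens taken 24 h later and splenocytes prepared. Thy1⁺ cells counted by direct FITC anti-Thy1 staining under epifluorescence. Five animals per group, mean ± SD.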

Assay [3] deals with Mus musculus. Briefly: […] induction of Thyl+ antigen expression on murine bone marrow cells at the concentration of 2.5 uM(Fraction A).(Control group). An outline of the steps:
as §1

The subject of assay [4] is Mus musculus. The experiment in a line: […] induction of Thyl+ antigen expression on murine bone marrow cells at the concentration of 2.5 uM(Fraction B).(treated). An outline of the steps:
as §1

In assay [5] the test system is Mus musculus. Briefly: Percent of Thyl+ positive cells / spleen x 10 e6 in nude mice (in vivo). The method, boiled down: as §2
Assay [6] relates to Mus musculus. Briefly: […] induction of Thyl+ antigen expression on murine bone marrow cells at the concentration of 2.5 uM(Fraction B).(Control group). The method, boiled down:
as §1

The subject of assay [7] is Mus musculus. Briefly: Proliferation induced by the mitogen alone-Concanavalin A (control blastogenesis), in mice cells dosed at 5 ug/mL. Also on record: unit not given here. An outline of the steps:
(§3)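 Splenocytes from female DBA/2 mice, 6–9 weeks old; red cells lysed with cold 0.17 M NH₄Cl. Cells plated at 5 × 10⁶ cells/mL in RPMI 1640 with 5% FCS, with compound (5–80 μg/mL range) and Con A, PWM or PHA at a batch-optimized concentration. Cultured 72 h at 37 °C, 5% CO₂, with [³H]thymidine for the final 24 h, read by scintillation. Triplicate wells; mean ± SD of three cultures.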

Assay [8] deals with Mus musculus. The experiment in a line: Maximal proliferation induced in the presence of the mitogen-Concanavalin A (stimulated blastogenesis) in mice cells dosed at 5 ug/mL. Also on record: unit not given here. The method, boiled down:
as §3

The test system of assay [9] is Mus musculus. Briefly: Percent of restoration in nude mice (in vivo). An outline of the steps:
as §2

Assay [10] has as its system Mus musculus. The experiment in a line: Percent of restoration of T- cell markers in nude mice (in vivo). An outline of the steps:
as §2

For assay [11], the species on record is Mus musculus. Briefly: Maximal proliferation induced by the test compound in the presence of the mitogen-PHA ( stimulated blastogenesis) in Mice cells at a dose of 10 ug/mL. An outline of the steps:
as §3

For assay [12], the species on record is Mus musculus. The experiment in a line: Proliferation induced by the mitogen alone-PHA (control blastogenesis), in Mice cells at a dose of 10 ug/mL. An outline of the steps: as §3
Assay [13] deals with Mus musculus. The experiment in a line: […] induction of Thyl+ antigen expression on murine bone marrow cells at the concentration of 7 uM(Fraction B).(treated). An outline of the steps: as §1
For assay [14], the species on record is Mus musculus. Briefly: Maximal proliferation induced in the presence of the mitogen-PWM ( stimulated blastogenesis) in Mice cells at a dose of 40 ug/mL. Also on record: unit not given here. An outline of the steps:
as §3

In assay [15] the test system is Mus musculus. The experiment in a line: […] induction of Thyl+ antigen expression on murine bone marrow cells at the concentration of 7 uM(Fraction A).(Control group). An outline of the steps: as §1
For assay [16], the system named is Mus musculus. Briefly: […] induction of Thyl+ antigen expression on murine bone marrow cells at the concentration of 7 uM(Fraction A).(treated)). The method, boiled down: as §1
The species named for assay [17] is Mus musculus. Briefly: Proliferation induced by the mitogen alone-PWM (control blastogenesis), in Mice cells at a dose of 40 ug/mL. Also on record: unit not given here. An outline of the steps:
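Splenocytes from female DBA/2 mice aged 6–9 weeks, red cells lysed with cold 0.17 M NH4Cl, cultured at 5 × 10⁶ cells/mL in RPMI 1640 with 5% FCS. Pokeweed mitogen added at a batch-adjusted optimal level, 72 h at 37 °C, 5% CO2. [³H]thymidine pulse for the final 24 h, then scintillation counting. Triplicates; mean ± SD of three cultures.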

Assay [18] has as its system Mus musculus. Briefly: […] induction of Thyl+ antigen expression on murine bone marrow cells at the concentration of 7 uM(Fraction B).(Control group). The method, boiled down: as §1
In assay [19] the test system is Mus musculus. Briefly: […] induction of Thyl+ antigen expression on murine bone marrow cells at the concentration of 2.9 uM(Fraction A).(treated). The method, boiled down:
as §1

Assay [20] concerns Mus musculus. Briefly: […] induction of Thyl+ antigen expression on murine bone marrow cells at the concentration of 2.9 uM(Fraction B).(Control group). The method, boiled down: as §1
The test system of assay [21] is Mus musculus. Briefly: […] induction of Thyl+ antigen expression on murine bone marrow cells at the concentration of 2.9 uM(Fraction A).(Control group). The method, boiled down:
as §1

The test system of assay [22] is Mus musculus. The experiment in a line: […] induction of Thyl+ antigen expression on murine bone marrow cells at the concentration of 2.9 uM(Fraction B).(treated). The method, boiled down: as §1
In assay [23] the test system is Mus musculus. The experiment in a line: […] induction of Thyl+ antigen expression on murine bone marrow cells at the concentration of 2.7 uM(Fraction A).(Control group). The method, boiled down:
as §1

Assay [24] has as its system Mus musculus. The experiment in a line: […] induction of Thyl+ antigen expression on murine bone marrow cells at the concentration of 2.7 uM(Fraction B).(treated). An outline of the steps:
as §1

In assay [25] the test system is Mus musculus. The experiment in a line: […] induction of Thyl+ antigen expression on murine bone marrow cells at the concentration of 2.7 uM(Fraction B).(Control group). An outline of the steps: as §1
The test system of assay [26] is Mus musculus. The experiment in a line: […] induction of Thyl+ antigen expression on murine bone marrow cells at the concentration of 2.7 uM(Fraction A).(treated). An outline of the steps:
as §1

As to `CCOC(=O)Nc1ccc(N2CCC(C)CC2)c(C(=O)c2ccc(Cl)cc2)c1`, the Differentiation with Mus musculus [1] is recorded as 11.6%; in the assay on Mus musculus [3], 6.1%; in the assay on Mus musculus [4] it was 5.5%; in the assay on Mus musculus [6], 6.1%. The molecule also came in with a Thylpositive cells in the assay with Mus musculus [2] of 3.4%. The same molecule registered a Thylpositive cells/spleen in the assay on Mus musculus [5] of 2.5e+06 cells/spleen. Moreover, the Proliferative response in the assay on Mus musculus [7] amounted to 8; with Mus musculus [8] it was 16.3. The Restoration was found to be 3.3% with Mus musculus [9] and 3.2% in the assay on Mus musculus [10].
Take `CC1CCN(c2ccc(N)cc2C(=O)c2ccc(Cl)cc2)CC1`: the Proliferative response in the assay filed under Mus musculus [11] stood at 43.5; in the assay filed under Mus musculus [12], 12.8; in the assay listed under Mus musculus [14] it was 101.9; in the assay on Mus musculus [7], 194.5; in the assay listed under Mus musculus [17] it was 36.5; with Mus musculus [8] it was 269.5. The same molecule had a Thylpositive cells in the assay with Mus musculus [2] of 6.9%. Besides, the Differentiation in the assay with Mus musculus [13] is 11.4%; with Mus musculus [15], 5.6%; in the assay with Mus musculus [16], 11.5%; in the assay with Mus musculus [18], 5%. Also, the Thylpositive cells/spleen with Mus musculus [5] is 6.65e+06 cells/spleen. In addition, the figures for the Restoration with Mus musculus [9] and with Mus musculus [10] were 24.5% and 14.3%, respectively.
With `CC1CCN(c2ccc(N)cc2C(=O)c2ccc(Cl)cc2)CC1C` (stereo not given), the Differentiation was 8.8% in the assay with Mus musculus [19], 6.1% in the assay with Mus musculus [20], 6.1% in the assay on Mus musculus [21] and 3% in the assay with Mus musculus [22]. Besides, the Proliferative response in the assay filed under Mus musculus [14] is 75.8; with Mus musculus [7], 48.6; in the assay listed under Mus musculus [17] it was 67.3; with Mus musculus [8], 50.2.
Consider `CC1CCCCN1c1ccc(N)cc1C(=O)c1ccc(Cl)cc1` (stereo not given), for which the Differentiation in the assay with Mus musculus [23] worked out at 5.6%; in the assay with Mus musculus [24], 4.4%; with Mus musculus [25] it was 5%; in the assay on Mus musculus [26] it was 6%. The Proliferative response in the assay filed under Mus musculus [14] amounted to 58.1; in the assay with Mus musculus [7], 131.5; in the assay filed under Mus musculus [17], 55.8; in the assay with Mus musculus [8], 295.
